# Assay outcomes deposited in PubChem by Sanford-Burnham Center for Chemical Genomics.
# TNAP inh hiacc: blocks human TNAP under high phosphate acceptor concentration | P05186 | purified TNAP, CDP-star luminescence, 1 M DEA | inhibition, % at 20 µM | 0.03% of 200,000 active;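 active means over 50% inhibition of tissue-nonspecific alkaline phosphatase at 20 µM in the single-dose screen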;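 further: plate controls were DMSO wells for no effect and EDTA-quenched wells as full inhibition for full effect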
# Target sequence (P05186 whole entry, looked up): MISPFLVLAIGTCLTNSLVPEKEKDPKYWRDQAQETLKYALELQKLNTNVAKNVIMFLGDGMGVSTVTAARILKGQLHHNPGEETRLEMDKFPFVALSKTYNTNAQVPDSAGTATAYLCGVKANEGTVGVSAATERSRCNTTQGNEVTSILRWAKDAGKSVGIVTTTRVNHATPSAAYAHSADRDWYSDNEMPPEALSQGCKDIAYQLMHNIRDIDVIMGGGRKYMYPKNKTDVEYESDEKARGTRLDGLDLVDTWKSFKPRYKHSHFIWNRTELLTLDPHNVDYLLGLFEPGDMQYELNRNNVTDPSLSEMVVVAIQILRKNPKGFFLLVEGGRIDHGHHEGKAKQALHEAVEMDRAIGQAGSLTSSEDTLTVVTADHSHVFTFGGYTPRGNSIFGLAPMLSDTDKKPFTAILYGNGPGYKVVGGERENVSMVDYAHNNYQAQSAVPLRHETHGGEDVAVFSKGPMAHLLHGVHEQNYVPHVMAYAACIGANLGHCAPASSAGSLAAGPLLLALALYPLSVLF
# PMI activator: increases human mannose-6-phosphate isomerase activity. purified human PMI, coupled resazurin fluorescence, 20 min; stronger effect = higher value; 1 = vehicle control, 0 substrate-free wells. activation factor at 20 µM. 0.005% of 190,000 active;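 active means activation factor of 2 or more at 20 µM, relative to plate controls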
# PMI act satM6P: activators of human phosphomannose isomerase at near-saturating mannose 6-phosphate | coupled PMI enzyme assay, resazurin fluorescence, 20 min; stronger effect = higher value; 1 = untreated enzyme, 0 = substrate-free blank | activation factor at 20 µM | 0.34% of 190,000 active | AID 1216;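 active means activation factor of 2 or more at 20 µM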
#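 Test system: human phosphomannose isomerase with PGI, G6PDH, diaphorase coupling enzymes / Doses: 20 µM compound, 1% DMSO / Times: enzyme reaction with compound 20 min at room temperature / Measured by: Diaphorase-driven resazurin-to-resorufin fluorescence, excitation 544, emission 590 nm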
# TNAP act hi DEA: TNAP (human) activation, high acceptor; purified TNAP, CDP-star luminescence, 1 M DEA, 30 min; stronger effect = higher value; 0 = EDTA background, 1 = DMSO-only activity; 200,000 tested, under 10 active; activation factor at 20 µM;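 active means activation factor at least 2 at 20 µM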
#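 Measured by: Luminescent substrate turnover signal | Test system: Human TNAP | Input: TNAP 1/800 final | Dosing: 20 µM single point | Schedule: 30 min, room temperature | Controls: EDTA wells as negative control, DMSO wells as positive control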
# TNAP inh no acc: inhibitors of human TNAP without phosphate acceptor. purified TNAP, CDP-star luminescence, 30 min. inhibition, % at 20 µM. 0.26% of 200,000 active. AID 1012;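 active means tissue-nonspecific alkaline phosphatase inhibition above about 50% at 20 µM in the single-dose screen, limit read from the data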;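 further: 0% = DMSO negative control and 100% = EDTA positive control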
# Starred values were filed as active, the others as inactive; x = no result shown. Compounds with a hit are over-represented: about 0.64% of the library has one in this group of screens.
SMILES,TNAP inh hiacc,PMI activator,PMI act satM6P,TNAP act hi DEA,TNAP inh no acc
COc1cccc(C2C=C(Nc3ccccc3)C(=O)N2c2ccccc2)c1 (stereo not drawn),-6,1.7,2.2*,1.1,-2
O=C(c1cc(-c2cccc(O)c2)on1)N1CCCCC1,0,0.8,0.8,1,-11
CC(=O)c1cccc(NC(=O)CCNS(=O)(=O)c2cccc3nonc23)c1,-2,1.1,1,1,-6
O=C1c2ccccc2NC(c2cn[nH]c2-c2ccc(Cl)cc2)N1O (stereo not drawn),-4,1.7,2.2*,1,-22
Cc1nc2sc(C(N)=O)c(N)c2c(C)c1CC(=O)c1ccccc1,-2,1.7,2*,1,-7
CCn1c(SCC(=O)Nc2sc3c(c2C#N)CCCC3)nnc1-c1ccco1,53*,0.9,1,0.5,35
COc1ccc(-n2c(-c3ccc(Br)cc3)c[n+]3c2CCCCC3)cc1,-7,1.1,1.1,1.1,6
COc1ccc(NC(=S)N2CCN(C/C=C/c3ccccc3)CC2)cc1OC,0,1,1,1,-6
CCn1nnnc1SCC(=O)Nc1nc2ccccc2s1,-6,0.9,0.9,1.1,-11
Cc1ccc(O)c(C(=O)c2cc(C#N)c(=O)n(-c3nccs3)c2)c1,-2,1.1,0.9,1,13
CC1CCCN(C(=O)COC(=O)c2n[nH]c3ccccc23)C1 (stereo not drawn),-1,0.9,0.8,1,60*
COc1ccc(/C=N/NC(=O)c2cc(C34CC5CC(CC(C5)C3)C4)[nH]n2)cc1OC,0,0.9,1,1,86*
COc1cccc2c(SCC(=O)N/N=C/c3ccc(O)c(O)c3)cc(C)nc12,11,0.6,1,0.9,72*
Cc1nc(C/C(=N\Nc2ccccc2)c2ccc(O)cc2O)cs1,1,1.4,2.1*,1,0
CC(C(=O)NCC1CCCCC1)N(C)Cc1ccc(Cl)cc1 (stereo not drawn),-4,0.9,0.9,1,-9
Cc1cccc(/N=C/c2c(O)cc(C)oc2=O)n1,-2,1.1,1.1,1,-6
CC(=O)c1c(OC(=O)c2ccccc2Br)ccc2c(C)cc(=O)oc12,5,0.9,0.9,1,-8
CSC1=NSC2=NC(=O)/C(=C\c3coc4ccccc4c3=O)C(=N)N12,3,1.3,1.7,1,-14
Cc1ccc(N/N=C(\Cc2nc3ccccc3[nH]2)c2ccccc2)cc1,2,1.5,2.2*,1,-32
COc1ccccc1-c1nnc(NC(C)=O)s1,4,1.1,1.1,1,-5
Nc1ccc(C(=O)N/N=C/c2sc(N3CCOCC3)nc2-c2ccccc2)cc1,0,1.1,1.2,1,-8
COc1ccc(-c2nc(SC(CC(=O)NCCO)c3cccs3)n[nH]2)cc1 (stereo not drawn),-4,1.1,1,1,71*
O=C(Cn1cc([N+](=O)[O-])cn1)N1CCCc2ccccc21,0,1.1,1,1,-4
O=C(CN1CCCc2ccccc21)NCCc1ccc(Cl)cc1,5,1,0.9,0.9,-3
CCc1cc(/C(Cc2ccccn2)=N\Nc2ccccc2)c(O)cc1O,0,1.6,2.1*,1,-6
SMILES,TNAP inh hiacc,PMI activator,PMI act satM6P,TNAP act hi DEA,TNAP inh no acc
CC1CCCCC1NC(=O)COC(=O)c1c2c(nc3ccccc13)/C(=C/c1ccco1)CC2 (stereo not drawn),12,1.7,2*,0.9,-2
Nc1ncnc2nc(SCC(=O)N3CCN(c4ccccc4)CC3)[nH]c12,1,1,1.1,1,62*
CC1(C(=O)Nc2ccc3ccccc3c2)CC1(Br)Br (stereo not drawn),-3,0.9,0.7,1,-7
Cn1c(O)c(/C=N/Nc2ccccc2)c(=O)n(C)c1=O,1,1.7,2.6*,1,-11
Cc1ccc(NC(=O)N2CCC(=O)N2)cc1,0,1.3,2*,1,-8
COC(=O)c1cc(-c2ccc(Br)cc2)n[nH]1,0,1,1,1,79*
CCCCNC(=S)Nc1cccc2cnccc12,1,0.9,1,1,-11
CCCC(=O)Nc1ccc(C(=O)N2CCCC2)cc1,-7,1,1,1.1,-19
O=C(O)c1cccc(Cn2c(Cl)c(/C=N/Nc3ccccc3)sc2=O)c1,3,1.6,2.5*,1,-6
O=C(O)c1cc(-c2ccc(Cl)cc2)n[nH]1,-3,1,0.9,1,83*
O=C1Nc2ccccc2N2CCCC12 (stereo not drawn),1,1.2,1.8,1,-29
Cc1ccccc1OCc1nnc2c3cnn(C)c3ncn12,-6,1.1,1.1,1.1,55*
CC(=O)n1nc(-c2ccccc2)nc1NCc1ccc(N(C)C)cc1,-4,1,0.9,1,50*
